Measured values published in ChEMBL document CHEMBL1136726, “Synthesis and characterization of iodine-123 labeled 2beta-carbomethoxy-3beta-(4'-((Z)-2-iodoethenyl)phenyl)nortropane. A ligand for in vivo imaging of serotonin transporters by single-photon-emission tomography” (J Med Chem, 2003).

Legend:
Rattus norvegicus [1] = test: Ratio of distribution of radioactivity in rat brain region pons and cerebellum 60 min after intravenous administration of iodine labeled compound in absence of blocker in study 2; assay type: ADME, organism-based; details: in vivo, 1 h
Rattus norvegicus [2] = test: Distribution of radioactivity in rat brain region hypothalamus 60 min after intravenous administration of iodine labeled compound in absence of blocker in study 2; assay type: ADME, organism-based; details: in vivo, 1 h
Method in brief: (§1)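 Male Sprague–Dawley rats (250–300 g), ketamine-anesthetized. Blocker (2 mg/kg) or none was given iv 15 min before tail-vein radioligand (10 µCi in 0.2 mL 10% EtOH/saline). Rats were killed at 60 min with im pentobarbital. Brain regions were dissected, weighed and gamma-counted. % dose/g was taken from decay-corrected, background-subtracted counts versus the injected dose.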

Rattus norvegicus [3] = test: Distribution of radioactivity in rat muscle tissue 5 min after intravenous administration of iodine labeled compound; assay type: ADME, organism-based; details: in vivo
Method in brief: (§2)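 Tail-vein injection of [123I]ZIENT (10 μCi in 0.2 mL 10% EtOH/0.9% NaCl, then 0.4 mL saline flush) into ketamine-anaesthetised male Sprague–Dawley rats (225–300 g). Animals were killed by cardiac excision at set times. Organs were excised, rinsed, blotted, weighed and gamma-counted. % dose/g was calculated against diluted aliquots of injectate. Mean ± SE, n=4–5.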

Rattus norvegicus [4] = test: Distribution of radioactivity in rat liver 60 min after intravenous administration of iodine labeled compound; assay type: ADME, organism-based; details: in vivo, 1 h; method in brief: as §2
Rattus norvegicus [5] = test: Ratio of distribution of radioactivity in rat brain region hypothalamus and cerebellum 60 min after intravenous administration of iodine labeled compound in presence of reboxetine blocker in study 2; assay type: ADME, organism-based; details: in vivo, 1 h
Rattus norvegicus [6] = test: Distribution of radioactivity in rat brain pons 60 min after intravenous administration of iodine labeled compound; assay type: ADME, organism-based; details: in vivo, 1 h
Method in brief: (§3)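 Male Sprague–Dawley rats (225–300 g) under ketamine received 10 µCi radioligand iv (tail vein) in 10% EtOH/saline. Hypothalamus, prefrontal cortex, striatum, pons and cerebellum were dissected, weighed and gamma-counted. % injected dose/g was taken from decay-corrected counts versus diluted dose. Mean ± SE and range, n=5 (5, 30 min) or 4 (60, 120 min).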

Rattus norvegicus [7] = test: Ratio of distribution of radioactivity in rat brain striatum and cerebellum 120 min after intravenous administration of iodine labeled compound; assay type: ADME, organism-based; details: in vivo, 2 h
Method in brief: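 Male Sprague–Dawley rats (225–300 g), ketamine anesthesia, injected via tail vein with [123I]ZIENT (10 μCi in 0.2 mL 10% EtOH/0.9% NaCl, 0.4 mL saline flush). Killed at 5, 30, 60 or 120 min. Striatum and cerebellum dissected, weighed, γ-counted. Decay-corrected %injected dose/g taken against diluted injectate. Ratio is striatum over cerebellum. Four or five rats per time point, mean ± standard error.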

Rattus norvegicus [8] = test: Distribution of radioactivity in rat testis 120 min after intravenous administration of iodine labeled compound; assay type: ADME, organism-based; details: in vivo, 2 h; method in brief: as §2
Rattus norvegicus [9] = test: Distribution of radioactivity in rat testis 60 min after intravenous administration of iodine labeled compound; assay type: ADME, organism-based; details: in vivo, 1 h; method in brief: as §2
Rattus norvegicus [10] = test: Distribution of radioactivity in rat brain region hypothalamus 60 min after intravenous administration of iodine labeled compound in absence of blocker in study 1; assay type: ADME, organism-based; details: in vivo, 1 h; method in brief: as §1
Rattus norvegicus [11] = test: Distribution of radioactivity in rat brain region frontal cortex 60 min after intravenous administration of iodine labeled compound in presence of fluvoxamine blocker in study 1; assay type: ADME, organism-based; details: in vivo, 1 h; method in brief: as §1
Rattus norvegicus [12] = test: Ratio of distribution of radioactivity in rat brain region prefrontal cortex and cerebellum 60 min after intravenous administration of iodine labeled compound in absence of blocker in study 2; assay type: ADME, organism-based; details: in vivo, 1 h
Rattus norvegicus [13] = test: Distribution of radioactivity in rat brain region hypothalamus 60 min after intravenous administration of iodine labeled compound in presence of fluvoxamine blocker in study 1; assay type: ADME, organism-based; details: in vivo, 1 h; method in brief: as §1
Rattus norvegicus [14] = test: Distribution of radioactivity in rat brain region striatum 60 min after intravenous administration of iodine labeled compound in absence of blocker in study 1; assay type: ADME, organism-based; details: in vivo, 1 h
Method in brief: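 Male Sprague–Dawley rats (250–300 g), ketamine-anaesthetised, received [123I]ZIENT (10 μCi) in 0.2 mL 10% ethanol/0.9% NaCl via the tail vein. […] Rats were killed at 60 min with pentobarbital, brain regions dissected and gamma-counted. Values are % dose/g from decay-corrected, background-subtracted counts against the diluted injected dose.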

Rattus norvegicus [15] = test: Distribution of radioactivity in rat kidney 60 min after intravenous administration of iodine labeled compound; assay type: ADME, organism-based; details: in vivo, 1 h; method in brief: as §2
Rattus norvegicus [16] = test: Ratio of distribution of radioactivity in rat brain region hypothalamus and cerebellum 60 min after intravenous administration of iodine labeled compound in absence of blocker in study 2; assay type: ADME, organism-based; details: in vivo, 1 h
Rattus norvegicus [17] = test: Distribution of radioactivity in rat liver 5 min after intravenous administration of iodine labeled compound; assay type: ADME, organism-based; details: in vivo; method in brief: as §2
Rattus norvegicus [18] = test: Distribution of radioactivity in rat brain 5 min after intravenous administration of iodine labeled compound; assay type: ADME, organism-based; details: in vivo
Rattus norvegicus [19] = test: Distribution of radioactivity in rat liver 30 min after intravenous administration of iodine labeled compound; assay type: ADME, organism-based; details: in vivo, 0.5 h; method in brief: as §2
Rattus norvegicus [20] = test: Distribution of radioactivity in rat brain 60 min after intravenous administration of iodine labeled compound; assay type: ADME, organism-based; details: in vivo, 1 h
Rattus norvegicus [21] = test: Distribution of radioactivity in rat spleen 30 min after intravenous administration of iodine labeled compound; assay type: ADME, organism-based; details: in vivo, 0.5 h; method in brief: as §2
Rattus norvegicus [22] = test: Distribution of radioactivity in rat brain prefrontal cortex 5 min after intravenous administration of iodine labeled compound; assay type: ADME, organism-based; details: in vivo; method in brief: as §3
Rattus norvegicus [23] = test: Ratio of distribution of radioactivity in rat brain region pons and cerebellum 60 min after intravenous administration of iodine labeled compound in presence of RTI-113 blocker in study 1; assay type: ADME, organism-based; details: in vivo, 1 h
Rattus norvegicus [24] = test: Distribution of radioactivity in rat brain hypothalamus 120 min after intravenous administration of iodine labeled compound; assay type: ADME, organism-based; details: in vivo, 2 h; method in brief: as §3
Rattus norvegicus [25] = test: Distribution of radioactivity in rat spleen 5 min after intravenous administration of iodine labeled compound; assay type: ADME, organism-based; details: in vivo; method in brief: as §2
Rattus norvegicus [26] = test: Distribution of radioactivity in rat brain cerebellum 120 min after intravenous administration of iodine labeled compound; assay type: ADME, organism-based; details: in vivo, 2 h; method in brief: as §3
Rattus norvegicus [27] = test: Distribution of radioactivity in rat brain region pons 60 min after intravenous administration of iodine labeled compound in absence of blocker in study 1; assay type: ADME, organism-based; details: in vivo, 1 h; method in brief: as §1
Rattus norvegicus [28] = test: Distribution of radioactivity in rat brain pons 5 min after intravenous administration of iodine labeled compound; assay type: ADME, organism-based; details: in vivo; method in brief: as §3
Rattus norvegicus [29] = test: Ratio of distribution of radioactivity in rat brain region hypothalamus and cerebellum 60 min after intravenous administration of iodine labeled compound in presence of fluvoxamine blocker in study 1; assay type: ADME, organism-based; details: in vivo, 1 h
Rattus norvegicus [30] = test: Distribution of radioactivity in rat brain cerebellum 30 min after intravenous administration of iodine labeled compound; assay type: ADME, organism-based; details: in vivo, 0.5 h; method in brief: as §3
Rattus norvegicus [31] = test: Distribution of radioactivity in rat brain region prefrontal cortex 60 min after intravenous administration of iodine labeled compound in presence of fluvoxamine blocker in study 1; assay type: ADME, organism-based; details: in vivo, 1 h; method in brief: as §1
Rattus norvegicus [32] = test: Distribution of radioactivity in rat brain 120 min after intravenous administration of iodine labeled compound; assay type: ADME, organism-based; details: in vivo, 2 h
[33] = molecular target: Sodium-dependent noradrenaline transporter (Homo sapiens, UniProt P23975); test: In vitro competitive binding versus [3H]- […] in murine kidney cells transfected with cDNA for human norepinephrine transporter (NET); assay type: cell-based
Rattus norvegicus [34] = test: Distribution of radioactivity in rat brain hypothalamus 5 min after intravenous administration of iodine labeled compound; assay type: ADME, organism-based; details: in vivo; method in brief: as §3
Rattus norvegicus [35] = test: Distribution of radioactivity in rat brain cerebellum 5 min after intravenous administration of iodine labeled compound; assay type: ADME, organism-based; details: in vivo; method in brief: as §3
Rattus norvegicus [36] = test: Distribution of radioactivity in rat brain cerebellum 60 min after intravenous administration of iodine labeled compound; assay type: ADME, organism-based; details: in vivo, 1 h; method in brief: as §3
Rattus norvegicus [37] = test: Distribution of radioactivity in rat kidney 5 min after intravenous administration of iodine labeled compound; assay type: ADME, organism-based; details: in vivo; method in brief: as §2

Sodium-dependent noradrenaline transporter, sequence (P23975 whole entry): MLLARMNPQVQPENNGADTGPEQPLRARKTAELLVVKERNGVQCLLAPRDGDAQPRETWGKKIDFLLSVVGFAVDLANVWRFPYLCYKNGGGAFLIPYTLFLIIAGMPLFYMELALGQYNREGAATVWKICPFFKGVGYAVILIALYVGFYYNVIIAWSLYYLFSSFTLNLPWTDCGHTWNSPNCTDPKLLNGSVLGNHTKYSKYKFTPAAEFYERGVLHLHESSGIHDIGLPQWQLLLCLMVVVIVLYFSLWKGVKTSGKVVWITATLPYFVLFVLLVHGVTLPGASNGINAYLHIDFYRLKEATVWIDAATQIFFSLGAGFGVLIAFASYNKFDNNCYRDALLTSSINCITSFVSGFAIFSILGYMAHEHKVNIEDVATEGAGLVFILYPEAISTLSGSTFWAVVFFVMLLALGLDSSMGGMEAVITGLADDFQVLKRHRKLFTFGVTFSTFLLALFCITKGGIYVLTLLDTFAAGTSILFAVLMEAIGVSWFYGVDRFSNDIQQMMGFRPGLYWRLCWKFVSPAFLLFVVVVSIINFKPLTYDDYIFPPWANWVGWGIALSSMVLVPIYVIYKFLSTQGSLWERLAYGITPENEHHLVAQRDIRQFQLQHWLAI

For `COC(=O)[C@@H]1C2CCC(C[C@@H]1c1ccc(/C=C\I)cc1)N2` (some centres not stated), the “Distribution (dose/g)” value (Rattus norvegicus [1]) was 2.79%, the “Distribution (dose/g)” value (Rattus norvegicus [2]) was 0.75% and the “Distribution (dose/g)” value (Rattus norvegicus [3]) was 0.23%. The “Distribution (dose/g)” value (Rattus norvegicus [4]) was 0.22%, the “Distribution (dose/g)” value (Rattus norvegicus [5]) was 2.83% and the “Distribution (dose/g)” value (Rattus norvegicus [6]) was 0.59%. For the same compound, the “Distribution (dose/g)” value (Rattus norvegicus [7]) was 4%, the “Distribution (dose/g)” value (Rattus norvegicus [8]) was 0.31% and the “Distribution (dose/g)” value (Rattus norvegicus [9]) was 0.32%. For the same compound, the “Distribution (dose/g)” value (Rattus norvegicus [10]) was 0.92%, the “Distribution (dose/g)” value (Rattus norvegicus [11]) was 0.27% and the “Distribution (dose/g)” value (Rattus norvegicus [12]) was 3.89%. For the same compound, the “Distribution (dose/g)” value (Rattus norvegicus [13]) was 0.31%, the “Distribution (dose/g)” value (Rattus norvegicus [14]) was 0.76% and the “Distribution (dose/g)” value (Rattus norvegicus [15]) was 0.34%. The “Distribution (dose/g)” value (Rattus norvegicus [16]) was 3.95%, the “Distribution (dose/g)” value (Rattus norvegicus [17]) was 0.38% and the “Distribution (dose/g)” value (Rattus norvegicus [18]) was 0.83%. For the same compound, the “Distribution (dose/g)” value (Rattus norvegicus [19]) was 0.31%, the “Distribution (dose/g)” value (Rattus norvegicus [20]) was 0.62% and the “Distribution (dose/g)” value (Rattus norvegicus [21]) was 0.81%. The “Distribution (dose/g)” value (Rattus norvegicus [22]) was 0.77%, the “Distribution (dose/g)” value (Rattus norvegicus [23]) was 2.24% and the “Distribution (dose/g)” value (Rattus norvegicus [24]) was 0.59%. For the same compound, the “Distribution (dose/g)” value (Rattus norvegicus [25]) was 1.81%, the “Distribution (dose/g)” value (Rattus norvegicus [26]) was 0.12% and the “Distribution (dose/g)” value (Rattus norvegicus [27]) was 0.62%. The “Distribution (dose/g)” value (Rattus norvegicus [28]) was 0.59%, the “Distribution (dose/g)” value (Rattus norvegicus [29]) was 1.82% and the “Distribution (dose/g)” value (Rattus norvegicus [30]) was 0.32%. For the same compound, the “Distribution (dose/g)” value (Rattus norvegicus [31]) was 0.28%, the “Distribution (dose/g)” value (Rattus norvegicus [32]) was 0.39% and the Ki [33] was 24 nM. The “Distribution (dose/g)” value (Rattus norvegicus [34]) was 0.58%, the “Distribution (dose/g)” value (Rattus norvegicus [35]) was 0.53% and the “Distribution (dose/g)” value (Rattus norvegicus [36]) was 0.25%. For the same compound, the “Distribution (dose/g)” value (Rattus norvegicus [37]) was 1.13%.
